{"data": "Assay results pooled from the literature", "target": "Mitogen-activated protein kinase kinase kinase 1 (MAP3K1, Homo sapiens, UniProt Q13233)"}
{"SMILES": "FC(F)(F)Oc1cccc(-c2cnc3ccc(-c4ccncc4)nn23)c1", "assay": "enzyme activity, inhibitor, radiometric", "setting": "1 µM", "quantity": "activity vs control", "value": "94%"}
{"SMILES": "CC1CCCN1c1nccc(-c2cnn3ncccc23)n1 (stereo not shown)", "assay": "binding", "setting": "1 µM", "quantity": "remaining binding", "value": "87%"}
{"SMILES": "CC(C)(C)c1nc2c(s1)c1nc(N)ncc1c1ccc(NS(=O)(=O)c3c(F)cccc3F)c(F)c12", "assay": "enzyme activity, inhibitor, radiometric", "setting": "1 µM", "quantity": "remaining activity", "value": "90%"}
{"SMILES": "Cn1c(=O)n(-c2ccc(C(C)(C)C#N)cc2)c2c3cc(-c4cnc5ccccc5c4)ccc3ncc21", "assay": "enzyme activity, inhibitor", "setting": "10 µM", "quantity": "remaining activity", "value": "67%"}
{"SMILES": "CC(C)(O)[C@H]1CC[C@H](Nc2ccc3ncc(-c4cccc(C(F)(F)F)c4)n3n2)CC1", "assay": "enzyme activity, inhibitor", "setting": "1 µM", "quantity": "remaining activity", "value": "99%"}
{"SMILES": "CN(C)C(=O)Cn1cc(-c2nc([C@@](C)(c3ccc(-c4cnc(N)nc4)cc3)C3CC3)no2)cn1", "assay": "cell-free assay, competition with immobilised ligand", "setting": "1 µM", "quantity": "remaining binding", "value": "90%"}
{"SMILES": "Oc1cccc(-c2nc(N3CCOCC3)c3oc4ncccc4c3n2)c1", "assay": "enzyme activity, inhibitor", "setting": "10 µM", "quantity": "remaining activity", "value": "97%"}
{"SMILES": "COc1cc(Nc2cnc(C#N)c(O[C@H](C)CN(C)C)n2)ncc1-c1cnn(C)c1", "assay": "enzyme activity, inhibitor, radiometric", "setting": "1 µM", "quantity": "remaining activity", "value": "92%"}
{"SMILES": "CS(=O)(=O)NCC[C@H](NC(=O)c1cncc2c1cnn2-c1ccc(F)cc1)c1ccnc(S(C)(=O)=O)c1", "assay": "cell-free assay, competition with immobilised ligand", "setting": "1 µM", "quantity": "remaining binding", "value": "100%"}
{"SMILES": "COc1cc(/C=C/C(=O)CC(=O)/C=C/c2ccc(O)c(OC)c2)ccc1O", "assay": "enzyme activity, inhibitor", "setting": "1 µM", "quantity": "activity vs control", "value": "89%"}
{"SMILES": "CN(C)C(=O)Cn1cc(-c2nc(C3(c4ccc(-c5cnc(N)nc5)cc4)CC3)no2)cn1", "assay": "cell-free assay, competition with immobilised ligand", "setting": "1 µM", "quantity": "remaining binding", "value": "77%"}
{"SMILES": "O=C(Nc1cnn(-c2csc(C(=O)NC3COC3)c2)c1)Nc1c(F)cccc1Cl", "assay": "enzyme activity, inhibitor", "setting": "5 µM", "quantity": "remaining activity", "value": "98.7%"}
{"SMILES": "Cc1ccc(C(=O)Nc2ccc(CN3CCN(C)CC3)c(C(F)(F)F)c2)cc1C#Cc1cnc2cccnn12", "assay": "enzyme activity, inhibitor", "setting": "23.5 nM", "quantity": "remaining activity", "value": "82%"}
{"SMILES": "Cc1sc(C(=O)NC2COC2)cc1-n1cc(NC(=O)Nc2c(F)cccc2Cl)cn1", "assay": "enzyme activity, inhibitor", "setting": "10 µM", "quantity": "remaining activity", "value": "94.5%"}
{"SMILES": "CC(C)(C)c1nc(-c2cccc(NS(=O)(=O)c3c(F)cccc3F)c2F)c(-c2ccnc(N)n2)s1", "assay": "enzyme activity, inhibitor, radiometric", "setting": "1 µM", "quantity": "remaining activity", "value": "84%"}
{"SMILES": "Nc1ncnc2occ(-c3ccc(NC(=O)Nc4cc(C(F)(F)F)ccc4F)cc3)c12", "assay": "cell-free assay, inhibitor", "setting": "20 µM", "quantity": "remaining signal", "value": "6.9%"}
